≈ marks a conversion by molar mass, not a printed value.
How the values were obtained:
[1] = test system: HT-29; assay: Inhibition of VEGF protein secretion in human HT-29 cells at 10 ug/mL after 72 hrs by ELISA relative to control; format: functional; parameters: scale not given: the % may be the effect or the level left
[2] = Selectivity ratio of IC50 for HEK293 cells to IC50 for human MCF7 cells; format: ADME, cell-based; conditions: HEK293 cells versus MCF7 cells, read-out: Ratio IC50
[3] = test system: MCF7; assay: Down regulation of c-Myc gene expression in human MCF7 cells at 10 ug/mL after 48 hrs by RT-qPCR analysis relative to control; format: functional
In short: (§1)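 HT-29 or MCF-7 cells grown to 70–80% confluence, serum-starved 24 h, then exposed to compound in DMSO for 48 h; DMSO-only control. Total RNA extracted and transcript measured by RT-qPCR, normalized to β-actin and expressed as percentage of control. At least three measurements; mean ± SEM; one-sample t-test.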

[4] = test system: HT-29; assay: Down regulation of VEGF gene expression in human HT-29 cells at 10 ug/mL after 48 hrs by RT-qPCR analysis relative to control; format: functional; in short: as §1
[5] = test system: MCF7; assay: Cytotoxicity against human MCF7 cells assessed inhibition of cell proliferation after 3 days by MTT assay; conditions: MCF7, 72 h
[6] = test system: MCF7; assay: Down regulation of hTERT gene expression in human MCF7 cells at 10 ug/mL after 48 hrs by RT-qPCR analysis relative to control; format: functional; in short: as §1
[7] = Selectivity ratio of IC50 for HEK293 cells to IC50 for human HT-29 cells; format: ADME, cell-based; conditions: HEK293 cells versus HT-29 cells, read-out: Ratio IC50
[8] = test system: MCF7; assay: Down regulation of VEGF gene expression in human MCF7 cells at 10 ug/mL after 48 hrs by RT-qPCR analysis relative to control; format: functional; in short: as §1
[9] = test system: HT-29; assay: Down regulation of c-Myc gene expression in human HT-29 cells at 10 ug/mL after 48 hrs by RT-qPCR analysis relative to control; format: functional; in short: as §1
[10] = test system: MCF7; assay: Inhibition of VEGF protein secretion in human MCF7 cells at 10 ug/mL after 72 hrs by ELISA relative to control; format: functional; parameters: scale not given: the % may be the effect or the level left
[11] = test system: HT-29; assay: Down regulation of hTERT gene expression in human HT-29 cells at 10 ug/mL after 48 hrs by RT-qPCR analysis relative to control; format: functional; in short: as §1
[12] = test system: HEK293; assay: Cytotoxicity against HEK293 cells assessed inhibition of cell proliferation after 3 days by MTT assay; conditions: Homo sapiens, HEK293, 72 h
[13] = test system: HT-29; assay: Cytotoxicity against human HT-29 cells assessed inhibition of cell proliferation after 3 days by MTT assay; conditions: HT-29, 72 h
[14] = test system: HT-29; assay: Down regulation of hTERT gene expression in human HT-29 cells at 2 ng/mL after 48 hrs by RT-qPCR analysis relative to control; format: functional; in short: as §1
[15] = test system: MCF7; assay: Potency index, ratio of compound activity to resveratrol activity for down regulation of c-Myc gene expression in human MCF7 cells; format: functional
[16] = test system: MCF7; assay: Down regulation of c-Myc gene expression in human MCF7 cells at 1 ng/mL after 48 hrs by RT-qPCR analysis relative to control; format: functional; in short: as §1
[17] = test system: MCF7; assay: Down regulation of hTERT gene expression in human MCF7 cells at 2 ng/mL after 48 hrs by RT-qPCR analysis relative to control; format: functional; in short: as §1
[18] = Inhibition of VEGF protein secretion in human HT-29 cells at 2 ng/mL after 72 hrs by ELISA relative to control; format: functional; parameters: scale not given: the % may be the effect or the level left
[19] = test system: HT-29; assay: Down regulation of hTERT gene expression in human HT-29 cells at 3 ng/mL after 48 hrs by RT-qPCR analysis relative to control; format: functional; in short: as §1
[20] = test system: MCF7; assay: Inhibition of VEGF protein secretion in human MCF7 cells at 1 ng/mL after 72 hrs by ELISA relative to control; format: functional; parameters: scale not given: the % may be the effect or the level left
[21] = test system: HT-29; assay: Potency index, ratio of compound activity to resveratrol activity for down regulation of hTERT gene expression in human HT-29 cells; format: functional
[22] = test system: HT-29; assay: Down regulation of VEGF gene expression in human HT-29 cells at 1 ng/mL after 48 hrs by RT-qPCR analysis relative to control; format: functional; in short: as §1
[23] = test system: HT-29; assay: Down regulation of VEGF gene expression in human HT-29 cells at 3 ng/mL after 48 hrs by RT-qPCR analysis relative to control; format: functional; in short: as §1
[24] = test system: MCF7; assay: Inhibition of VEGF protein secretion in human MCF7 cells at 2 ng/mL after 72 hrs by ELISA relative to control; format: functional; parameters: scale not given: the % may be the effect or the level left
[25] = test system: MCF7; assay: Potency index, ratio of compound activity to resveratrol activity for down regulation of VEGF gene expression in human MCF7 cells; format: functional
[26] = test system: MCF7; assay: Down regulation of VEGF gene expression in human MCF7 cells at 2 ng/mL after 48 hrs by RT-qPCR analysis relative to control; format: functional; in short: as §1
[27] = test system: HT-29; assay: Down regulation of hTERT gene expression in human HT-29 cells at 1 ng/mL after 48 hrs by RT-qPCR analysis relative to control; format: functional; in short: as §1
[28] = test system: MCF7; assay: Potency index, ratio of compound activity to resveratrol activity for down regulation of hTERT gene expression in human MCF7 cells; format: functional
[29] = test system: MCF7; assay: Down regulation of c-Myc gene expression in human MCF7 cells at 2 ng/mL after 48 hrs by RT-qPCR analysis relative to control; format: functional; in short: as §1
[30] = test system: MCF7; assay: Down regulation of VEGF gene expression in human MCF7 cells at 1 ng/mL after 48 hrs by RT-qPCR analysis relative to control; format: functional; in short: as §1
[31] = test system: HT-29; assay: Down regulation of c-Myc gene expression in human HT-29 cells at 3 ng/mL after 48 hrs by RT-qPCR analysis relative to control; format: functional; in short: as §1
[32] = test system: HT-29; assay: Down regulation of c-Myc gene expression in human HT-29 cells at 1 ng/mL after 48 hrs by RT-qPCR analysis relative to control; format: functional; in short: as §1
[33] = test system: HT-29; assay: Inhibition of VEGF protein secretion in human HT-29 cells at 1 ng/mL after 72 hrs by ELISA relative to control; format: functional; parameters: scale not given: the % may be the effect or the level left
[34] = test system: HT-29; assay: Down regulation of VEGF gene expression in human HT-29 cells at 2 ng/mL after 48 hrs by RT-qPCR analysis relative to control; format: functional; in short: as §1
[35] = test system: HT-29; assay: Potency index, ratio of compound activity to resveratrol activity for down regulation of c-Myc gene expression in human HT-29 cells; format: functional
[36] = test system: HT-29; assay: Down regulation of c-Myc gene expression in human HT-29 cells at 2 ng/mL after 48 hrs by RT-qPCR analysis relative to control; format: functional; in short: as §1
[37] = test system: MCF7; assay: Down regulation of hTERT gene expression in human MCF7 cells at 1 ng/mL after 48 hrs by RT-qPCR analysis relative to control; format: functional; in short: as §1
[38] = test system: HT-29; assay: Inhibition of VEGF protein secretion in human HT-29 cells at 3 ng/mL after 72 hrs by ELISA relative to control; format: functional; parameters: scale not given: the % may be the effect or the level left

Oc1ccc(/C=C/c2cc(O)cc(O)c2)cc1 [RESVERATROL]
Activity [1]: 78% | selectivity ratio [2]: 0.4 | Activity [3]: 41% | Activity [4]: 65% | IC50 [5]: 16.1 µg/mL (≈ 70.5 µM) | Activity [6]: 77% | selectivity ratio [7]: 0.2 | Activity [8]: 54% | Activity [9]: 51% | Activity [10]: 100% | Activity [11]: 57% | IC50 [12]: 7.1 µg/mL (≈ 31.1 µM) | IC50 [13]: 34.1 µg/mL (≈ 149 µM)

Nc1cccc(/C=C/c2ccccc2)c1
Activity [1]: 77% | selectivity ratio [2]: 6 | Activity [4]: 100% | IC50 [5]: 14 µg/mL (≈ 71.7 µM) | selectivity ratio [7]: 6.5 | Activity [9]: 100% | Activity [11]: 100% | IC50 [12]: 84 µg/mL (≈ 430 µM) | IC50 [13]: 12.9 µg/mL (≈ 66.1 µM)

Nc1ccccc1/C=C/c1ccccc1
Activity [1]: 59% | selectivity ratio [2]: 0.9 | Activity [4]: 100% | IC50 [5]: 1.4 µg/mL (≈ 7.17 µM) | selectivity ratio [7]: 0.1 | Activity [9]: 100% | Activity [11]: 59% | IC50 [12]: 1.3 µg/mL (≈ 6.66 µM) | IC50 [13]: 17 µg/mL (≈ 87.1 µM)

COc1cccc(/C=C/c2cccc(O)c2)c1
Activity [1]: 65% | selectivity ratio [2]: 1.5 | Activity [4]: 60% | IC50 [5]: 13 µg/mL (≈ 57.5 µM) | selectivity ratio [7]: 1.6 | Activity [9]: 59% | Activity [11]: 41% | IC50 [12]: 19 µg/mL (≈ 84 µM) | IC50 [13]: 11.5 µg/mL (≈ 50.8 µM)

COc1ccc(/C=C/c2ccc(N)cc2)cc1
selectivity ratio [2]: 5.7 | Activity [14]: 100% | Ratio [15]: 3000 | Activity [16]: 54% | Activity [17]: 51% | Activity [18]: 84% | Activity [19]: 48% | Activity [20]: 100% | IC50 [5]: 0.0021 µg/mL (≈ 0.00932 µM) | Ratio [21]: 3000 | Activity [22]: 65% | Activity [23]: 67% | Activity [24]: 75% | Ratio [25]: 5000 | Activity [26]: 36% | selectivity ratio [7]: 3.4 | Activity [27]: 100% | Ratio [28]: 3000 | Activity [29]: 30% | Activity [30]: 48% | Activity [31]: 69% | Activity [32]: 88% | Activity [33]: 92% | Activity [34]: 66% | Ratio [35]: 3000 | Activity [36]: 71% | IC50 [12]: 0.012 µg/mL (≈ 0.0533 µM) | IC50 [13]: 0.0036 µg/mL (≈ 0.016 µM) | Activity [37]: 80% | Activity [38]: 59%

COc1ccc(/C=C/c2cccc(O)c2)cc1
Activity [1]: 73% | selectivity ratio [2]: 1.1 | Activity [4]: 38% | IC50 [5]: 21 µg/mL (≈ 92.8 µM) | selectivity ratio [7]: 1.1 | Activity [9]: 46% | Activity [11]: 48% | IC50 [12]: 24 µg/mL (≈ 106 µM) | IC50 [13]: 22 µg/mL (≈ 97.2 µM)

COc1ccccc1/C=C/c1ccc(O)cc1
Activity [1]: 67% | selectivity ratio [2]: 2.2 | Activity [4]: 46% | IC50 [5]: 19 µg/mL (≈ 84 µM) | selectivity ratio [7]: 1.7 | Activity [9]: 100% | Activity [11]: 100% | IC50 [12]: 41 µg/mL (≈ 181 µM) | IC50 [13]: 24 µg/mL (≈ 106 µM)

Source: ChEMBL document CHEMBL3734660, “Inhibitory effect of cytotoxic stilbenes related to resveratrol on the expression of the VEGF, hTERT and c-Myc genes” (Eur J Med Chem, 2015)
